Source: PubChem BioAssay
This is a sample that favours compounds with a hit; in the whole collection about 3% have one here.
SENP8 block-1 = SENP8 (human) protease inhibition | Q96LD8 | recombinant SENP8, Nedd8 substrate fluorescence | inhibition, % at 20 µM | 360,000 tested, 0.64% active | AID 602440; in the data active = inhibition mostly above about 40%, no sharp cut-off; inactive = mostly below about 27%
UBC13 inh = human UBC13 polyubiquitination inhibition; UBC13 polyubiquitin chain formation, TR-FRET; inhibition, % at 20 µM; AID 485273; P61088; 330,000 tested, 0.47% active; in the data active = inhibition above about 45%, passing the limit was not always enough
Target sequence (P61088 whole entry, looked up): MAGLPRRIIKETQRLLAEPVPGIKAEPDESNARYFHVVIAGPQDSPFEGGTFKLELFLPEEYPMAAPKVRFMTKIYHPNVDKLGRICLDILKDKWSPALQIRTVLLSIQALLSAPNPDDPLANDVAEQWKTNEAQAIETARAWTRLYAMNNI
SENP6 inh = SENP6 protease inhibition; inhibition, % at 10 µM; Q9GZR1; AID 2599; 330,000 tested, 1.8% active; Recombinant SENP6 catalytic domain, aminoluciferin luminescence;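 active = inhibition above about 50% at the single tested dose, limit read from the data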;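 also: plate controls were DMSO wells with enzyme for no effect and DMSO wells lacking enzyme for full effect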
SENP7 inh = SENP7 protease inhibition. inhibition, % at 5 µM. recombinant SENP7, Z-RLRGG-aminoluciferin luminescence, 40 min. Q9BQF6. AID 434973. 330,000 tested, 1.5% active;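 active = inhibition above about 50% at the single test dose, limit read from the data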;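 also: plate controls were DMSO with enzyme for no effect and no enzyme buffer wells for full effect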
Target sequence (Q9BQF6 706-1050 limits assumed): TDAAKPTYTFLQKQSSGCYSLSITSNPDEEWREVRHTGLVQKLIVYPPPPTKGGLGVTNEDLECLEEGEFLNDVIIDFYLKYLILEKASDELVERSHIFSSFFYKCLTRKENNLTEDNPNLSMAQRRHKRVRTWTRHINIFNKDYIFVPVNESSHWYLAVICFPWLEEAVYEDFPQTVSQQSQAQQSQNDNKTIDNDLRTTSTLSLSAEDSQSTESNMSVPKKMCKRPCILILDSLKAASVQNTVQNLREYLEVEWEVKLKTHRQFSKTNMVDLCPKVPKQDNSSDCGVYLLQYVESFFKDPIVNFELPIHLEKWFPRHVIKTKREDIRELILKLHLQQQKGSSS
Apaf-1 inh = human Apaf-1 inhibition. 330,000 tested, 0.71% active. reconstituted apoptosome caspase-3 activity, DEVD-Rh110 fluorescence. O14727. AID 489030. inhibition, % at 20 µM; active = inhibition of at least 40% at 20 µM;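 also: plate controls were DMSO wells for no effect and DEVD-CHO caspase inhibitor wells for full effect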
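Material: biochemical Apaf-1 apoptosome reconstitution. Medium: Hepes buffer, pH 7.5. Also added: cytochrome c activation, bis-DEVD rhodamine 110 substrate. Timing: 30 min compound preincubation, 50 min activation, room temperature. Measured by: rhodamine 110 fluorescence at Ex 480/Em 540 nm.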
SENP8 block-2 = SENP8 protease inhibition. inhibition, % at 10 µM. purified SENP8, Z-RLRGG-aminoluciferin cleavage, luminescence. Q96LD8. 330,000 tested, 1.2% active. AID 2540; in the data active = inhibition above about 50%
SENP8 conf = human SENP8 inhibition, confirmed | shares compounds with SENP7 inh | Recombinant SENP8, Z-RLRGG-aminoluciferin luminescence, 60 min | inhibition, % at 12.5 µM | 6,200 tested, 40% active | AID 488912;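 active = mean inhibition across replicates above about 50%, limit read from the data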
SENP6 conf = confirmation of human SENP6 protease inhibitors; 6,200 tested, 58% active; inhibition, % at 12.5 µM; recombinant SENP6, Z-RLRGG-aminoluciferin luminescence; shares compounds with SENP7 inh
SENP7 conf = confirmation of human SENP7 protease inhibitors | shares compounds with SENP7 inh | inhibition, % at 12.5 µM | 6,200 tested, 69% active | recombinant SENP7, Z-RLRGG-aminoluciferin luminescence, 40 min | AID 488917
Casp3 SENP sel = selectivity test for SENP inhibitors: human caspase-3 inhibition; shares compounds with SENP7 inh; purified caspase-3, Z-DEVD-aminoluciferin luminescence, 60 min; 6,200 tested, 60% active; inhibition, % at 12.5 µM;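 active = mean inhibition above about 50%, limit read from the data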;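 also: plate controls were enzyme with DMSO for no effect and wells without caspase-3 for full effect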
Target sequence (P42574 28-227 limits assumed): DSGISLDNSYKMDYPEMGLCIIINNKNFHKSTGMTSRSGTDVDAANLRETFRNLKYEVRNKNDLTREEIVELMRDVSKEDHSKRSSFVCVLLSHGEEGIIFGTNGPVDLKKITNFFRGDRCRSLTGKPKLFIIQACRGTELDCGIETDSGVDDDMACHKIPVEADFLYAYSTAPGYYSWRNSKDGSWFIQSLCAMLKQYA
Luc interf = counter-screen for SENP inhibitors: luminescence interference | shares compounds with SENP7 inh | Pre-incubated SENP8/Z-RLRGG-aminoluciferin, luciferase luminescence interference | inhibition, % at 12.5 µM | 6,200 tested, 39% active | AID 488919;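 active = mean inhibition above about 50% when retested at one dose, limit read from the data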;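 also: plate controls were DMSO wells with completed reaction for no effect and substrate without enzyme for full effect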
Starred values were filed as active, the others as inactive; i = inactive; . = not tested or not shown.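 The calls were made as follows, unless noted: active = mean inhibition above about 50% in the one-dose retest (limit read from the data); inactive = the rest.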

SMILES	SENP8 block-1	UBC13 inh	SENP6 inh	SENP7 inh	Apaf-1 inh	SENP8 block-2	SENP8 conf	SENP6 conf	SENP7 conf	Casp3 SENP sel	Luc interf
Cc1cc(/C(N)=N/OC(=O)c2cccc(Cl)c2)no1	36.5	10.8	31.1	12.5	-6.8	13.1	.	.	.	.	.
CN=C1S/C(=C\c2ccc(O)c(Br)c2)C(=O)N1C	-9.7	2.8	97.0*	100.0*	6.3	96.8*	98.7*	100.0*	102.1*	98.3*	80.4*
COc1cccc(-c2nc(-c3ccccc3)no2)c1	21.9	3.4	95.5*	95.3*	-5.1	88.5*	86.7*	93.0*	98.5*	84.8*	82.7*
CCN(CC)c1ncnc2c1ncn2[C@H]1CN(Cc2cc(OC)c(OC)c(OC)c2)C[C@@H](CO)O1	10.6	.	.	.	.	.	.	.	.	.	.
CN1CCSc2ccc(C(=O)Nc3cc(F)ccc3F)cc21	-420.6	29.3	87.9*	89.1*	-17.8	76.3*	86.0*	85.8*	96.4*	78.6*	24.8
O=C(/C=C/Nc1ccc(Br)cc1F)c1ccco1	-409.9	-4.6	94.9*	98.1*	10.0	95.9*	-1.8	93.3*	100.4*	85.7*	28.5
O=C(/C=C/c1ccc2c(c1)OCO2)c1ccc[nH]1	-421.6	19.4	77.3*	77.7*	1.0	58.5*	72.9*	64.3*	90.7*	40.6	68.6*
Nc1nc2ncccn2c1-c1ccc(C(F)(F)F)cc1	-416.7	.	.	.	.	.	.	.	.	.	.
CCCC(=O)N1CCC1(C)C(=O)Nc1cccc(F)c1 (centres undefined)	5.3	.	.	.	.	.	.	.	.	.	.
O=C(CSc1nc2ccccc2[nH]1)Nc1nc(-c2cccc(Br)c2)cs1	26.0	14.6	1.6	6.0	5.7	-3.8	.	.	.	.	.
O=C(O)c1ccccc1NS(=O)(=O)c1ccc(NN=Cc2ccccc2F)c([N+](=O)[O-])c1	34.9	-82.6	6.3	1.1	8.7	3.1	.	.	.	.	.
Cc1c(C(=O)Nc2ccccn2)oc2c(Cl)cccc12	2.3	4.0	16.8	-3.2	6.3	-3.7	.	.	.	.	.
Oc1cc(Br)ccc1C=Nc1ccc(N2CCCCC2)cc1	22.5	-9.2	11.2	52.8*	24.9	35.5	15.4	26.4	2.1	48.1	-0.1
Cc1cccc(-c2nnc(SCC(=O)N3CCCC3)o2)c1	13.8	3.4	36.6	17.2	-1.0	9.0	.	.	.	.	.
O=C(O)c1ccc(COc2ccccc2[N+](=O)[O-])o1	15.1	-2.5	57.5*	30.3	2.6	15.1	45.9	35.2	70.7*	11.3	50.0*
O=C1Nc2ccccc2-n2nnnc2C1N1CCN(CCN2CCOCC2)CC1 (centres undefined)	6.6	.	.	.	.	.	.	.	.	.	.
c1csc(-c2nc3ccccc3[nH]2)c1	i	7.1	53.0*	39.0	2.6	3.0	32.9	31.1	69.2*	65.9*	20.7
O=C(CN1CCC(n2nnc3cc(F)ccc32)CC1)NCCc1nc2ccccc2[nH]1	12.7	1.5	13.6	52.3*	-7.7	1.9	9.9	9.2	3.4	-2.6	-2.1
CC(C)NC(=O)C1(C)CN(S(C)(=O)=O)CC(=O)N1Cc1ccco1 (centres undefined)	16.4	.	.	.	.	.	.	.	.	.	.
CS(=O)(=O)c1ccc2nc(NC(=O)c3ccco3)sc2c1	-236.1	-2.7	24.4	26.0	-0.1	23.3	.	.	.	.	.
NCCNc1cc(N2CCCC2)ccc1[N+](=O)[O-]	20.5	-87.3	-11.8	77.4*	-4.8	0.8	-29.4	-14.5	-4.7	-5.8	-7.2
O=C(CCS(=O)(=O)Cc1ccccc1)Nc1ncc([N+](=O)[O-])s1	6.9	-2.5	88.2*	83.3*	2.0	84.2*	-1.3	82.9*	96.6*	71.2*	82.2*
COc1cccc(NC(=O)CN2CCC(NC(=O)c3ccccc3C)CC2)c1	6.4	.	.	.	.	.	.	.	.	.	.
COc1ccc(-c2cc3cccc(OC)c3oc2=O)cc1	-293.3	9.4	80.7*	87.0*	15.0	80.2*	89.3*	89.6*	99.0*	88.0*	76.3*
Cc1cccc(C(=O)NNC(=O)c2ccc(Cl)cc2)c1O	1.0	-0.2	54.7*	30.7	-0.5	29.5	52.3*	47.9	77.3*	71.1*	62.2*
SMILES	SENP8 block-1	UBC13 inh	SENP6 inh	SENP7 inh	Apaf-1 inh	SENP8 block-2	SENP8 conf	SENP6 conf	SENP7 conf	Casp3 SENP sel	Luc interf
CC1(C)S[C@@H]2[C@H](NC(=O)Cc3ccccc3)C(=O)N2[C@H]1C(=O)O	4.6	-15.9	-2.3	-0.7	-8.0	11.4	.	.	.	.	.
CN(c1ccccc1)S(=O)(=O)c1ccc(C(=O)N2CCN(c3ccccc3)CC2)cc1	8.8	.	.	.	.	.	.	.	.	.	.
O=C(Nc1ccccc1)c1ccc(CSc2ccccn2)cc1	16.0	-1.6	97.0*	97.9*	-8.2	93.4*	86.6*	97.5*	103.0*	96.4*	6.7
N/C(=N\OC(=O)c1ccccc1Cl)c1ccccc1	12.0	5.5	94.4*	98.5*	1.2	95.2*	96.7*	98.7*	102.8*	96.9*	95.6*
CC(C)OC(=O)c1ccc(NC(=O)c2ccccc2)cc1	24.5	5.3	35.5	29.2	5.4	15.2	.	.	.	.	.
Cc1ccc(C(=O)NCCN2CCC(n3c(=O)[nH]c4ccccc43)CC2)cc1C	12.0	.	.	.	.	.	.	.	.	.	.
CCOC(=O)CSC1=NC(=O)/C(=C/c2ccc(Br)cc2)S1	10.7	8.2	39.7	37.8	3.3	42.5	.	.	.	.	.
COc1ccc(-c2nc3ccccc3s2)cc1O	i	5.0	96.9*	99.9*	8.5	95.4*	98.0*	98.8*	102.3*	95.5*	98.0*
FC(F)(F)c1ccc(-c2nc3ccccc3s2)cc1	-26.9	.	.	.	.	.	.	.	.	.	.
C#CCOCCOCCOCCNc1nc(N2CCN(C(=O)[C@H](CCC(=O)O)n3cc(C(N)CC(C)C)nn3)CC2)nc(N2CCN(C(=O)[C@H](Cc3cc4ccccc4[nH]3)n3cc(C(N)[C@H](C)CC)nn3)CC2)n1 (some centres undefined)	.	4.7	-11.1	-5.6	0.3	-0.4	.	.	.	.	.
Cc1cc(C)nc(NC(=O)c2ccc3c(c2)OCO3)c1	.	-6.1	70.8*	80.5*	6.8	58.7*	75.3*	74.5*	90.4*	87.6*	75.8*
OC[C@@H]1CN(CCN2CCOCC2)C[C@H](n2cnc3c(Nc4ccccc4)ncnc32)O1	22.4	.	.	.	.	.	.	.	.	.	.
C#CCN(C[C@@H]1[C@@H](OC(=O)NCc2ccccc2)[C@@H](OC(=O)NCc2ccccc2)CN(C(=O)OC(C)C)N1C(=O)OC(C)C)S(=O)(=O)c1ccc(C)cc1	-2.9	.	.	.	.	.	.	.	.	.	.
CC(C)(C)c1cc[n+](C2=C([O-])c3ccccc3C(=O)/C2=N\S(=O)(=O)c2cccs2)cc1	106.0*	-118.0	65.7*	35.3	35.4	51.3*	51.3*	75.4*	38.9	5.9	-3.1
